Screens as filed in PubChem BioAssay.
LEDGF integ inh: blocks HIV-1 LEDGF/p75-dependent DNA integration | TR-FRET IN-LEDGF/p75 DNA integration, Eu/Cy5 | inhibition, % at 3.7 µM | 0.64% of 370,000 active | AID 743269;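 active means inhibition above the screen-wide mean plus 3 SD, cut at about 13% in these data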;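 further: signal is the Cy5 over europium emission ratio at 671 and 618 nm; 0% = plate median of compound wells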
Casp6 inh: caspase-6 (human) enzyme inhibition; 0.53% of 350,000 active; inhibition, % at 12.5 µM; purified caspase-6, Z-VEID-R110 cleavage fluorescence; P55212;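 active means mean inhibition across replicates at least about 35%, with every replicate also reaching that limit, limit read from the data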;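 further: 0% = median of neutral control wells and 100% = no fluorescence left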
Target sequence (P55212 24-179 limits assumed): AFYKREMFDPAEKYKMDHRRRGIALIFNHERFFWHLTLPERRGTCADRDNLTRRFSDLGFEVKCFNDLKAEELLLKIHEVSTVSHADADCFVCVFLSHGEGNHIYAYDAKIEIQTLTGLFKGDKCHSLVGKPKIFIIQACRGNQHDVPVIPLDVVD
Target sequence (P55212 194-293 limits assumed): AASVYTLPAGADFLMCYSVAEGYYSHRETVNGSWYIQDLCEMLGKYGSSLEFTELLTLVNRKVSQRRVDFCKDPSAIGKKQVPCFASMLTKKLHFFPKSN
NSD2 inh: inhibitors of human histone methyltransferase NSD2. NSD2 peptide methylation, AlphaScreen, 120 min. 0.54% of 310,000 active. AID 743445. inhibition, % at 12.5 µM. O96028; in the data active means inhibition above about 50%
MBD2 DNA inh: inhibitors of human MBD2 binding to methylated oligonucleotide. Q9UBB5. 0.31% of 370,000 active. AID 686964. TR-FRET. inhibition, % at 4.4 µM; in the data active means inhibition above about 13%
UHRF1 binding: human UHRF1 methylated DNA binding inhibitors; UHRF1 binding to methylated oligo, TR-FRET; inhibition, % at 4.4 µM; 0.75% of 370,000 active; AID 687016; in the data active means inhibition above about 21%;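 further: UHRF1 SRA domain binding a hemimethylated CpG hairpin DNA probe; 0% = median of test compound wells and 100% = reference inhibitor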
TDP2 absorb: TDP2 (human) inhibition, absorbance primary screen; recombinant TDP2, T5PNP hydrolysis, p-nitrophenol absorbance 415 nm; inhibition, % at 12.8 µM; 0.34% of 370,000 active;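 active means inhibition above the mean of all tested compounds plus 3 SD, set per campaign, cut at about 25% in these data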;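 further: 0% = DMSO with enzyme and 100% = buffer with substrate but no TDP2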
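System – recombinant human TDP2 · Amount – 120 nM TDP2 per well · Buffer or medium – Mg2+-containing Tris-HCl buffer, pH 7.5 · Reagent – T5PNP substrate, 5 mM · Dosing – 12.8 µM single point, 1% DMSO · Incubation – 2 h at 37 °C · Measured by – epi absorbance · Read-out basis – percent inhibition · Benchmarks – high control without enzyme, low control DMSO plus TDP2 · Repeats – singlicate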
Starred values were filed as active, the others as inactive; . = no result shown. Only some compounds are listed: those with a hit (about 1.8% of all), similar ones and a draw of the others.

SMILES | LEDGF integ inh | Casp6 inh | NSD2 inh | MBD2 DNA inh | UHRF1 binding | TDP2 absorb
CCOC(=O)C(=O)Nc1cc(C)on1 | 7.9 | 2.0 | 0.7 | 6.7 | 22.2* | 45.5*
CCCN(C)C1CN(Cc2cn(Cc3cc(C)cc(C)c3)nn2)S(=O)(=O)C1 (centres undefined) | -2.4 | -1.5 | . | 7.4 | 22.3* | -8.8
CCc1nnc(NC(=O)CCS(=O)(=O)Cc2ccccc2)s1 | -0.3 | 2.3 | -10.1 | -3.8 | 0.1 | -12.5
CCOC(=O)C1CCCN(Cc2c(C(=O)N3CCOCC3)nc3ccccn23)C1 (centres undefined) | 0.9 | -2.7 | -3.3 | 1.0 | 2.2 | -11.9
O=C(Nc1ccccc1)c1ccccc1NC(=O)c1ccccc1C(=O)O | -0.7 | -2.5 | -2.6 | -1.6 | 27.7* | 17.1
O=C(Nc1cc([N+](=O)[O-])ccc1Cl)c1cccnc1 | -5.0 | 0.4 | 0.5 | 4.9 | -0.9 | 2.8
COc1ccccc1NC(=O)N1CCN(c2ccc3nncn3n2)CC1 | 1.4 | -1.9 | . | 7.0 | 24.0* | -10.3
O=C(C[C@H]1C[C@H]2c3cc(NC(=O)Cc4ccncc4)ccc3O[C@H]2[C@H](CO)O1)NCc1cccnc1 | . | 1.5 | . | . | . | .
O=C(O)c1cccc(NC2=C(n3nnc4ccccc43)C(=O)c3ccccc3C2=O)c1 | 5.2 | 81.8* | . | -14.8 | -7.9 | 22.1
CC(=O)Nc1cccc(NC(=O)c2ccc3[nH]c(C)c(C)c3c2)c1 | -7.4 | -0.4 | 7.5 | 4.9 | 0.1 | 0.0
C[C@@H]1CN([C@@H](C)CO)C(=O)c2cc(NC(=O)Nc3cccc4ccccc34)ccc2O[C@@H]1CN(C)Cc1ccc(C(=O)O)cc1 | . | -0.1 | . | . | . | .
CCCNC(=O)N(C)C[C@H]1Oc2ncc(C3=CCCCC3)cc2C(=O)N([C@H](C)CO)C[C@H]1C | . | 0.9 | . | . | . | .
O=C(NC1CC1)C1CCN(C(=O)c2ccc(Cl)cc2Cl)CC1 | -1.4 | -2.4 | 1.2 | -5.5 | -1.6 | -5.0
COc1cccc(-n2c(-c3ccccc3)c[nH]c2=S)c1 | 0.2 | -11.8 | 5.0 | 0.7 | -1.8 | 7.1
Cn1c(C(=O)N2CCCC(C(=O)NCCCSC3CCCCC3)C2)cc2sccc21 (centres undefined) | -0.7 | . | 9.0 | 1.1 | 60.9* | -0.8
COc1ccc(NC(=O)CN(C)C(=O)c2cc(-c3ccco3)nc3ccccc23)cc1 | 11.2 | 28.9 | 2.9 | 11.9 | 29.0* | 1.8
C[C@@H]1CN([C@H](C)CO)C(=O)c2cc(-c3cccc(F)c3)cnc2O[C@@H]1CN(C)S(=O)(=O)c1cccc(F)c1 | . | -0.9 | . | . | . | .
O=C(O)c1ccc(NC(=O)c2ccc(Cl)cc2)c(NC(=O)c2ccc(Cl)cc2)c1 | 2.9 | -2.5 | 0.0 | 9.6 | 2.8 | -11.1
Cc1cc(C)c(S(=O)(=O)/N=C2\C=C(NS(=O)(=O)c3ccccc3)C(=O)c3ccccc32)c(C)c1 | -1.4 | 19.0 | 43.9 | 1.1 | 1.8 | -8.0
Cc1cc(C)n2nc(C(=O)Nc3ccc4c(c3)OCO4)nc2n1 | 9.9 | . | 0.5 | 1.7 | 5.3 | -21.0
NS(=O)(=O)c1ccc(O)c(NC(=O)c2ccc([N+](=O)[O-])o2)c1 | -2.9 | 6.1 | 0.0 | -5.9 | 42.0* | -12.4
Cc1noc(C)c1NC(=O)NCC[C@H]1CC[C@@H](NC(=O)Nc2cccc(F)c2)[C@H](CO)O1 | . | -16.7 | . | . | . | .
CCOC(=O)C1Nc2ccc(C)cc2C2C=CCC12 (centres undefined) | 4.3 | 0.2 | . | -3.5 | -7.3 | 9.1
C[C@H](CO)N1C[C@H](C)[C@@H](CN(C)Cc2ccncc2)Oc2ccc(NS(=O)(=O)c3ccccc3)cc2CC1=O | . | -0.6 | . | . | . | .
COc1ccc(N(C(=O)c2ccco2)C(C(=O)NC2CCCC2)c2ccncc2)cc1OC (centres undefined) | 1.5 | -1.3 | -3.1 | -6.5 | 23.1* | 11.3
CN1[C@H](C(=O)Nc2ccccc2)[C@@H](CO)[C@@H]2Cn3c(ccc(-c4ccccc4)c3=O)[C@@H]21 | . | 3.4 | . | . | . | .
Cn1c(SCC(=O)Nc2nncs2)nnc1C1CC1 | 4.7 | 35.8* | 7.0 | 4.4 | 9.2 | 10.2
O=C(COC(=O)C1CCN(S(=O)(=O)c2ccccc2)CC1)NC(=O)c1ccc(OC(F)F)cc1 | 8.0 | -0.6 | -0.7 | 3.1 | 25.9* | 4.8
COc1ccc(-c2ccc(C(=O)NCC(C)C)c3occc23)c(C)c1 | -4.0 | 4.3 | 0.4 | 6.7 | 49.0* | -11.9
